In brackets after ≈: the same amount, converted by molar mass.
Tests used:
Raji [1] = experiment: Dose required to inhibit Human B-Lymphoblast (Raji) cell proliferation by 50%; format: functional; conditions: read-out: CD50 (the source's name)
Oryctolagus cuniculus = species: Oryctolagus cuniculus; experiment: Minimum cytotoxic concentration required to cause a microscopically detectable alteration of normal cell morphology and show antiviral activity in primary rabbit kidney (PRK) cells; format: functional
Nucleic Acid [2] = experiment: Association constant against polynucleotide poly (dG-dC); format: nucleic-acid assay
Method in brief: (§1)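 Competition with ethidium bromide binding at 25 °C in 0.01 M cacodylate buffer, pH 7.0, with 1.26 μM ethidium bromide and 1 μM polynucleotide. Bound ethidium is estimated from its fluorescence increase (V = 34 for poly(dA-dT), 25 for poly(dG-dC)). IC50 for 50% ethidium displacement comes from a fitted competition sigmoid. Kapp is calculated from IC50 assuming a binding size of four base pairs.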

Sindbis virus = experiment: (§2) Minimum inhibitory concentration required to reduce Sindbis virus induced cytopathogenicity by 50% in african green monkey (VeroB) cells; format: functional
Method in brief: (§3)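 Cell cultures (PRK, HeLa or Vero B) are infected at 100 × CCID50. Cytopathogenicity is recorded once it reaches completion in the untreated virus-infected controls. The minimum inhibitory concentration is given in μg/mL.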

HeLa [3] = experiment: Minimum cytotoxic concentration required to cause a microscopically detectable alteration of normal cell morphology and show antiviral activity in HeLa cells; format: functional; conditions: Homo sapiens
Method in brief: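 HeLa cell cultures exposed to compound for the same duration as the antiviral assay, then examined microscopically. The minimum cytotoxic concentration is the lowest level causing detectable alteration of normal cell morphology. Values are in μg/mL.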

[4] = tested on: Mammalian orthoreovirus 1; experiment: Minimum inhibitory concentration required to reduce reovirus-1 induced cytopathogenicity by 50% in african green monkey (VeroB)cells; format: functional; method in brief: as §3
L1210 = experiment: Dose required to inhibit Murine leukemia (L1210) cell proliferation by 50%; format: functional; conditions: Mus musculus, read-out: CD50 (the source's name)
Vero [5] = experiment: Minimum inhibitory concentration required to reduce Coxsackie virus B4 induced cytopathogenicity by 50% in african green monkey (VeroB) cells; format: functional, Coxsackievirus B4; conditions: Chlorocebus sabaeus; method in brief: as §3
Nucleic Acid [6] = experiment: Ratio of association constant of poly (dA-dT) and poly (dG-dC); format: nucleic-acid assay
Method in brief: (§4)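 Kapp for poly(dA-dT) and for poly(dG-dC) is each determined by ethidium bromide competition in 0.01 M cacodylate, pH 7.0, 25 °C, with 1.26 μM ethidium and 1 μM polynucleotide. IC50 comes from a fitted competition sigmoid and is converted to Kapp assuming a four-base-pair binding size. The ratio is taken between the two polynucleotides.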

HeLa [7] = experiment: Minimum inhibitory concentration required to reduce vesicular stomatitis virus induced cytopathogenicity by 50% in HeLa cells; format: functional; conditions: Homo sapiens
Vero [8] = experiment: Minimum inhibitory concentration required to reduce parainfluenza virus-3 induced cytopathogenicity by 50% in african green monkey (VeroB) cells; format: functional, Human respirovirus 3; conditions: Chlorocebus sabaeus; method in brief: as §3
HeLa [9] = experiment: Minimum inhibitory concentration required to reduce polio virus -1 induced cytopathogenicity by 50% in HeLa cells; format: functional; conditions: Homo sapiens
Vero [10] = experiment: Minimum cytotoxic concentration required to cause a microscopically detectable alteration of normal cell morphology and show antiviral activity in african green monkey (Vero B) cells; format: functional; conditions: Chlorocebus sabaeus
[11] = Minimum inhibitory concentration required to reduce herpes simplex virus-1 (KOS)induced cytopathogenicity by 50% in primary rabbit kidney cells (PRK); format: functional; conditions: Oryctolagus cuniculus
[12] = Minimum inhibitory concentration required to reduce herpes simplex virus-2 (G)induced cytopathogenicity by 50% in primary rabbit kidney cells (PRK); format: functional; conditions: Oryctolagus cuniculus
HeLa [13] = experiment: Minimum inhibitory concentration required to reduce Coxsackie virus B4 induced cytopathogenicity by 50% in HeLa cells; format: functional; conditions: Homo sapiens; method in brief: as §3
[14] = Dose required to inhibit Human T-Lymphoblast (Molt/4F) cell proliferation by 50%; format: functional; conditions: read-out: CD50 (the source's name)
Nucleic Acid [15] = experiment: Association constant against the polynucleotide poly (dA-dT).; format: nucleic-acid assay; method in brief: as §1
[16] = (§5) Minimum inhibitory concentration required to reduce vesicular stomatitis virus induced cytopathogenicity by 50% in primary rabbit kidney cells (PRK); format: functional; conditions: Oryctolagus cuniculus
Semliki Forest virus = experiment: Minimum inhibitory concentration required to reduce semliki forest virus induced cytopathogenicity by 50% in african green monkey (VeroB) cells; format: functional; method in brief: as §3
[17] = Dose required to inhibit Murine mammary carcinoma (FM3A) cell proliferation by 50%; format: functional; conditions: Mus musculus, read-out: CD50 (the source's name)
Human alphaherpesvirus 2 = experiment: Minimum inhibitory concentration required to reduce herpes simplex virus-2(G) induced cytopathogenicity by 50% in primary rabbit kidney cells (PRK); format: functional; method in brief: as §3
Human alphaherpesvirus 1 = experiment: Minimum inhibitory concentration required to reduce herpes simplex virus-1 (KOS) induced cytopathogenicity by 50% in primary rabbit kidney cells(PRK); format: functional; method in brief: as §3
Raji [18] = experiment: Inhibition of Human B-Lymphoblast Raji cell proliferation; format: functional; conditions: read-out: CD50 (the source's name)
[19] = tested on: Vesicular stomatitis virus; experiment: as §5; format: functional
Nucleic Acid [20] = experiment: Association constant against the polynucleotide poly(dA-dT); format: nucleic-acid assay; method in brief: as §1
FM3A = experiment: In vitro inhibition of FM3A (murine mammary carcinoma) cell proliferation.; format: functional; conditions: Mus musculus, read-out: CD50 (the source's name)
Nucleic Acid [21] = experiment: Ratio of association constant of poly(dA-dT) and poly(dG-dC); format: nucleic-acid assay; method in brief: as §4
Vero [22] = experiment: as §2; format: ADME, cell-based; conditions: Chlorocebus sabaeus, read-out: MIC; method in brief: as §3
[23] = Minimum inhibitory concentration required to reduce herpes simplex virus-2 (G) induced cytopathogenicity by 50% in primary rabbit kidney cells (PRK); format: functional; conditions: Oryctolagus cuniculus; method in brief: as §3
[24] = Minimum inhibitory concentration required to reduce herpes simplex virus-1 (KOS) induced cytopathogenicity by 50% in primary rabbit kidney cells (PRK); format: functional; conditions: Oryctolagus cuniculus; method in brief: as §3

| SMILES | CC50 (Raji [1]) [µg/mL] | MCC (Oryctolagus cuniculus) | K app (Nucleic Acid [2]) [M⁻¹] | MIC (Sindbis virus) [µg/mL] | MCC (HeLa [3]) [µg/mL] | MIC [4] [µg/mL] | CC50 (L1210) [µg/mL] | MIC (Vero [5]) [µg/mL] | MIC (HeLa [7]) [µg/mL] | MIC (Vero [8]) [µg/mL] | MCC (Vero [10]) [µg/mL] | MIC [11] [µg/mL] | MIC [12] [µg/mL] | MIC (HeLa [13]) [µg/mL] | CC50 [14] [µg/mL] | K app (Nucleic Acid [15]) [M⁻¹] | MIC (Semliki Forest virus) [µg/mL] | MIC (Human alphaherpesvirus 2) [µg/mL] | MIC (Human alphaherpesvirus 1) [µg/mL] | MIC [19] [µg/mL] | also measured |
| --- | --- | --- | --- | --- | --- | --- | --- | --- | --- | --- | --- | --- | --- | --- | --- | --- | --- | --- | --- | --- | --- |
| Cn1cc(NC(=O)c2cc(NC(=O)CNC(=N)N)cn2C)cc1C(=O)NCCC(=N)N [NETROPSIN] | 139 (≈ 323 µM) | >400 µg/mL | 31000 | > 400 | > 100 | > 400 | 295 (≈ 685 µM) | > 400 | > 100 | > 400 | > 400 | > 400 | > 400 | > 100 | > 100 | 7.3e+08 | > 400 |  |  |  | Ratio (Nucleic Acid [6]): 23500; MIC (HeLa [9]): > 100 µg/mL; MIC [16]: > 400 µg/mL; CC50 [17]: 321 µg/mL (≈ 746 µM) |
| Nc1nccc2c1ncn2[C@@H]1C[C@H](CO)[C@@H](O)[C@H]1O [3-DEAZAARISTEROMYCIN A] |  | >400 µg/mL |  | > 400 | > 400 | 0.2 (≈ 0.757 µM) |  | 70 (≈ 265 µM) | 2 (≈ 7.57 µM) | 0.4 (≈ 1.51 µM) | > 400 | > 400 | > 400 | > 400 |  |  | > 400 |  |  |  | MIC [16]: 2 µg/mL (≈ 7.57 µM) |
| Cn1cc(NC(=O)c2cc([N+](=O)[O-])cn2C)cc1C(=O)NCCC#N |  | >40 µg/mL | < 100 | > 10 | > 40 | > 10 | > 100 | > 10 |  | > 10 | > 40 |  |  | > 10 | > 100 |  | > 10 | > 10 | > 10 | > 10 | CC50 (Raji [18]): > 100 µg/mL; K app (Nucleic Acid [20]): < 100 M⁻¹ |
| Nc1ncnc2c1ncn2C[C@H](O)CO [(S)-DHPA] |  | >400 µg/mL |  | > 400 | > 400 | 20 (≈ 95.6 µM) |  | 200 (≈ 956 µM) | 20 (≈ 95.6 µM) | 7 (≈ 33.5 µM) | > 400 |  |  | > 400 |  |  | > 400 | > 400 | > 400 | 70 (≈ 335 µM) |  |
| Cn1cc(NC(=O)c2cc(NC(=O)CNC(=N)N)cn2C)cc1C(=O)NCCCNCCCCN | > 200 | >=400 ug ml-1 | 7.6e+06 | > 200 | > 200 | > 100 | > 200 | > 200 |  | > 200 | ≥ 200 | > 200 | > 200 | > 200 | > 200 | 2e+07 | > 200 |  |  |  | Ratio (Nucleic Acid [6]): 2.63; CC50 [17]: > 200 µg/mL |
| Cn1cc([N+](=O)[O-])cc1C(=O)NCCCNCCCCN | > 200 | >400 µg/mL | 420000 | > 400 | > 400 | > 100 | > 200 | > 200 |  | > 200 | > 400 |  |  | > 400 | > 200 |  | > 400 | > 200 | > 200 | > 400 | CC50 (FM3A): > 200 µg/mL; Ratio (Nucleic Acid [21]): 2.38; K app (Nucleic Acid [20]): 1e+06 M⁻¹ |
| Cn1c(C(=O)NCCC#N)ccc1[N+](=O)[O-] | > 50 | 400 µg/mL | < 100 |  | 400 | > 100 | > 50 | > 200 |  | > 100 | > 400 |  |  | > 200 | > 50 | < 100 | > 100 |  |  | 300 (≈ 1350 µM) | IC50 (Vero [22]): > 100 µg/mL; MIC [23]: > 200 µg/mL; MIC [24]: > 200 µg/mL |

From ChEMBL document CHEMBL1124462, “Synthesis, DNA binding, and biological evaluation of synthetic precursors and novel analogues of netropsin” (J Med Chem, 1989)
